The test system of assay [1] is Mycobacterium tuberculosis. As to the kind of experiment: Antibacterial activity against Mycobacterium bovis BCG at 0.01 to 5 ug/ml after 14 days by spot-culture growth inhibition assay. The assay is classed as functional, organism-based. Particulars: variant bovis BCG. Summed up:
(§1)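 Mid-exponential cultures (BCG rotated in 7H9/ADC/Tween 80; H37Rv standing in 7H9/OADC/Tween 80) diluted to 10³ cells/mL. 5 µL spotted onto 7H10 agar with 10% OADC containing compound at 0.01, 0.1, 0.5, 1 and 5 µg/mL. Incubated at 37 °C for 14 days. MIC taken as lowest concentration with no growth; no-compound well as growth control.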

The test system of assay [2] is Mycobacterium tuberculosis. As to the kind of experiment: Antibacterial activity against Mycobacterium bovis BCG after 14 days by spot-culture growth inhibition assay. In kind it is functional. Particulars: variant bovis BCG, 336 h. A digest of the protocol:
as §1

Molecules are shown by their SMILES. ≈ marks a conversion by molar mass, not a printed value. Calls of active or inactive are those of the source. The calls are words filed in the database; no cut-off is given here.

The source of these data is ChEMBL document CHEMBL1151981, “Bioactive pyridine-N-oxide disulfides from Allium stipitatum” (J Nat Prod, 2009).

`CSCSSc1cccc[n+]1[O-]`: in assay [1], the outcome was Active. Further, the MIC (as a rule, the lowest concentration found to suppress growth) in assay [2] came out at 0.1 µg/mL (≈ 0.456 µM).

On to `CSSc1cccc[n+]1[O-]`, for which the result in assay [1] was Active. In addition, in assay [2], inhibition of growth (MIC) required 0.1 µg/mL (≈ 0.577 µM).
